This is an account of results in PMC6467790 (Journal of medicinal chemistry, 2018).

Entries after “also recorded” stand apart in the source; their conditions may differ.

The subject of data set [1] is MCF7 cells. In words: Western blot of histone methylation levels in MCF7 cells. Format: cell-based, human. The essentials: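 MCF7 cells were treated with test compound at the indicated concentrations, or 0.1% DMSO, for 30 or 48 h. Total cell lysates were analysed by Western blot with histone methylation antibodies.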
In data set [2] the test system is MCF7 cells. The data set can be described thus: Real-time RT-PCR of KDM5 target genes in MCF7 cells. Format: cell-based, human. Conditions: MCF7, 1 μM for 2 days.
Data set [3] relates to BT474 cells. In words: Cellular H3K4me3 level in BT474 cells. Type of data set: cell-based, human.
The subject of data set [4] is KDM5B. The settings on record: cited from earlier work.
The test system of data set [5] is BT474 cells. In words: IncuCyte live cell proliferation, BT474. Format: cell-based, human. The essentials:
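BT474 cells were treated with test compound. Growth was followed by live-cell imaging every 4 h over 300 h, with percent confluence as the read-out.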

A short description of data set [6]: Stability in culture media. Type of data set: in vitro ADME. Conditions: after 24 h.
Data set [7] deals with BT474 cells. The data set can be described thus: Cellular extract experiment, BT474 cells. Type of data set: in vitro ADME, human.
The test system of a further data set is MCF7. The data set can be described thus: Bright-field microscopy of live cells, MCF7. The settings on record: MCF7, 24 h; N73: between 5 and 10 μM. Type of data set: cell-based, human.
A short description of the next data set: PAMPA permeability assay. Conditions: pH 7.4. Type of data set: in vitro ADME.
The next data set relates to MDA-MB-231. The data set can be described thus: Bright-field microscopy of live cells, MDA-MB-231. Type of data set: cell-based, human. Conditions: MDA-MB-231, 24 h; N73: between 5 and 10 μM.
A further data set deals with HEK293T. In words: Bright-field microscopy of live cells, HEK293T. Type of data set: cell-based, human. Conditions: 24 h, N73: between 5 and 10 μM.
For a further data set, the system named is K562 cells. Conditions: 10 nM; cited from earlier work.
A further data set concerns KDM5A. The data set can be described thus: ESI mass spectrometry of KDM5A with inhibitors. Type of data set: binding, human. The settings on record: KDM5A 50 μM, inhibitor 0.5 mM, 30 min, ambient temperature.
A further data set has as its target T1, KDM5A(1−739)ΔAP (Homo sapiens, UniProt P29375, DEL88-347).
T1 sequence (P29375 with tags, fused parts or gaps DEL88-347 limits assumed): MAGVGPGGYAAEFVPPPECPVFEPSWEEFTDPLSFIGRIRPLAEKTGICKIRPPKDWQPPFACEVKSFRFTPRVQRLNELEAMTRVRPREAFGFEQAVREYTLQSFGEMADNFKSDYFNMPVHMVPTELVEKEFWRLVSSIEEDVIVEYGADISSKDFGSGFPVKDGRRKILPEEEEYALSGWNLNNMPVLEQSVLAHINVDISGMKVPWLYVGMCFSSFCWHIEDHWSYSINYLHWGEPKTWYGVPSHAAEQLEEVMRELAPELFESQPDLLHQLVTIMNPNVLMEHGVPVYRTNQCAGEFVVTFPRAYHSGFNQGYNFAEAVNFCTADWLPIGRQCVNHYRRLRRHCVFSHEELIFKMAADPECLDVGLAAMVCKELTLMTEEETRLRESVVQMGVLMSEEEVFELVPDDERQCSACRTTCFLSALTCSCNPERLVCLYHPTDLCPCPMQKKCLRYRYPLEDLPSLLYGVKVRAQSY
The data set can be described thus: Promega Succinate-Glo demethylase assay. Type of data set: biochemical. The settings on record: for reversibility of inhibition after buffer exchange / dialysis: [E] = 5 μM, initial [I] = 100 μM, four times of buffer exchange; for dependence of inhibition of KDM5A on αKG concentration: three αKG concentrations (10, 100, 1000 μM), 20 min preincubation; for effect of preincubation with KDM5A on inhibition potency: with or without incubation for 20 min. The essentials:
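Succinate-Glo assay: KDM5A(1−739)ΔAP (0.8 μM) was preincubated 20 min with 2-fold serial dilutions of test compound. Reactions were started with αKG (10, 100 or 1000 μM) plus H3(1−24)K4me3 peptide (60 μM), in 10 μM (NH4)2Fe(SO4)2, 100 μM ascorbate, 50 mM HEPES pH 8.0 and 5% DMSO. They ran 10 min at ambient temperature (n = 3), then succinate detection reagents were added. IC50 came from a four-parameter fit.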

The next data set has as its target T2, KDM4A (Homo sapiens, UniProt O75164).
T2 sequence (O75164 1-359 limits assumed): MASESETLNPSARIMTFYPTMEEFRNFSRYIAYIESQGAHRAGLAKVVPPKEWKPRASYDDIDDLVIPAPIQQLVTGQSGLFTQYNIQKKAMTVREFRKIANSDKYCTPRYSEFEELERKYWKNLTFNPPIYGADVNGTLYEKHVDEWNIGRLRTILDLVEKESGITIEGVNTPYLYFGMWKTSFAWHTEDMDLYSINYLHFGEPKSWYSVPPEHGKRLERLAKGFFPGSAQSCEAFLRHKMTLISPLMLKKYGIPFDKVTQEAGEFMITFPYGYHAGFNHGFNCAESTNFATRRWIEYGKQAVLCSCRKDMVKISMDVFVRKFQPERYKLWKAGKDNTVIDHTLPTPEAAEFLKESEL
In words: AlphaLISA demethylase assay, KDM4A. Format: biochemical.

Data set [8] deals with KDM5B. The data set can be described thus: AlphaLISA demethylase assay, KDM5B. Conditions: AlphaLISA IC50 values; recombinant catalytic domains, same enzyme concentration. Type of data set: biochemical, human.
The subject of the next data set is KDM5A catalytic domain. In words: Isothermal titration calorimetry, binding to KDM5A catalytic domain. Also on record: species or system human. The settings on record: ITC. The essentials: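 Binding was measured by isothermal titration calorimetry with the KDM5A(1−588)ΔAP catalytic-domain construct (internal ARID and PHD1 deleted). KD was the read-out.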

Consider `CCOC(=O)CCNc1cc(N2CCc3ccccc3CC2)nc(-c2ccccn2)n1` [GSK-J4], for which the “overall levels of H3K4me3 or H3K27me3” value in the data set with MCF7 cells [1] (MCF7, same conditions tested) is “influences little of the overall levels of H3K4me3 or H3K27me3”.
Turning to `CCOC(=O)c1ccnc(CNCC(=O)N(CC)CCN(C)C)c1` [KDM5-C70], the “increase of expression of STING, MT1F, and MT1H” value in the data set with MCF7 cells [2] is on record as “up to 6 fold”. The “cellular H3K4me3 levels” value is reported as “increase in cellular H3K4me3 levels” in the data set on BT474 cells [3] (BT474, 1 μM) and “increase in cellular H3K4me3 levels” in the data set on MCF7 cells [1] (MCF7, 1 μM). Also, the “selectivity for the KDM5 family over KDM4A” value in the data set on KDM5B [4] is 10 ×.
Take `CC(C)OC(=O)c1ccnc2cc(C(OCCN3CCCCC3)c3cccc(NC(=O)/C=C/CN(C)C)c3)sc12` (stereo not drawn) [N73, Isopropyl (E)-2-((3-(4-(Dimethylamino)but-2-enamido)phenyl)(2-(piperidin-1-yl)ethoxy)methyl)thieno[3,2-b]-pyridine-7-carboxylate]: the “cell growth (percent confluence)” value in the data set with BT474 cells [5] (BT474, low doses, period of >12 days) is listed as “do not affect cell growth”. Also, the “remained unchanged in culture media” value in [6] is “Approximately 80%”. Moreover, the “cellular H3K4me3 methylation levels” value with BT474 cells [3] (BT474, doses up to 5 μM, 48 h, immunocytochemistry) was “does not increase H3K4me3 level; also recorded: no impact on cellular H3K4me3 methylation levels”. The “intracellular esterase-mediated conversion of ester N73 to acid N71” value in the data set with BT474 cells [7] (24 h) is “appeared to be inefficient”. For the same molecule, in the data set with BT474 cells [7] (incubated 24 h, lysed), the “cell extract level of ester N73 relative to acid N71” value came out at 100 fold. In addition, the “cell killing / effect on cell growth” value with MCF7, with MDA-MB-231 and in the data set on HEK293T was “noteworthy difference in cell killing” throughout. In addition, the Papp at 30 min, 0.05 mM in the data set “PAMPA permeability assay” lay in the range of 10 to 100 ×10⁻⁶ cm/s.
For the molecule `CN(C)C/C=C/C(=O)Nc1cc2c(Nc3ccc(F)c(Cl)c3)ncnc2cc1O[C@H]1CCOC1` [Afatinib], in the data set on K562 cells, the “cytotoxicity for EGFR expressing K562 cells” value is listed as “complete cytotoxicity”.
Turning to `CN(C)C/C=C/C(=O)Nc1cccc(C(OCCN2CCCCC2)c2cc3nccc(C(=O)O)c3s2)c1` (stereo not drawn) [N71, (E)-2-((3-(4-(Dimethylamino)but-2-enamido)-phenyl)(2-(piperidin-1-yl)ethoxy)methyl)thieno[3,2-b]pyridine-7-carboxylic Acid], the “covalent modification of KDM5A enzyme by mass spectrometry” value in the data set with KDM5A was “covalently modified KDM5A enzyme completely”. At KDM5A(1−739)ΔAP, the “dependence of inhibition of KDM5A on enzyme concentration” value is “dependent on enzyme concentration”, the kinact/KI is about 8000 M⁻¹ s⁻¹, the “reversibility of inhibition after buffer exchange / dialysis” value is “persisted even after dialysis; also recorded: does not perturb N71 complex with KDM5A; also recorded: no effect on the inhibition” and the “dependence of inhibition of KDM5A on αKG concentration” value was “no significant change to IC50 values with variation in αKG concentration; also recorded: did not appear to be sensitive to the αKG concentration”. The “effect of preincubation with KDM5A on inhibition potency” value on KDM5A(1−739)ΔAP is “increased inhibition potency”. Besides, the “IC50 value lower than that of N70” value against KDM5A(1−739)ΔAP (100 μM αKG concentration) is on record as ~ 50 fold. Also, the “inhibition constants against KDM4A, N70 compared with N71” value against KDM4A is reported as “about the same”. In the data set with MCF7, the “cell killing / effect on cell growth” value is listed as “no effect on cell growth”. Also, the “cell killing / effect on cell growth” value with MDA-MB-231 was “no effect on cell growth”. Further, the “cell killing / effect on cell growth” value in the data set with HEK293T is recorded as “no effect on cell growth”.
As for `Nc1cccc(C(OCCN2CCCCC2)c2cc3nccc(C(=O)O)c3s2)c1` (stereo not drawn) [N70, 2-((3-aminophenyl)(2-(piperidin-1-yl)ethoxy)-methyl)thieno[3,2-b]pyridine-7-carboxylic acid], in the data set with KDM5B [8], the “selectivity for KDM5B over KDM4A” value is 7−8 fold. On KDM5A(1−739)ΔAP, the “reversibility of inhibition after buffer exchange / dialysis” value is listed as “could be reversed after dialysis; also recorded: removes the noncovalent modifying N70 from solution; also recorded: enzyme activity could be restored after buffer exchange”, the “dependence of inhibition of KDM5A on αKG concentration” value is listed as “αKG-competitive inhibition; also recorded: dependent on αKG concentration” and the “effect of preincubation with KDM5A on inhibition potency” value is reported as “insensitive”. Besides, on KDM4A, the “inhibition constants against KDM4A, N70 compared with N71” value is on record as “about the same”. The same molecule had a Papp at 30 min, 0.05 mM in the data set “PAMPA permeability assay” of 10 to 100 ×10⁻⁶ cm/s.
As for `CN1CCCC1CCOC(c1cc2nccc(C(=O)O)c2s1)c1ccccc1Cl` (stereo not drawn) [N49, 2-((2-Chlorophenyl)(2-(1-methylpyrrolidin-2-yl)-ethoxy)methyl)thieno[3,2-b]pyridine-7-carboxylic Acid], the “selectivity for KDM5B over KDM4A” value in the data set with KDM5B [8] is reported as 7−8 fold. In addition, the “difference in binding affinity (KD) to KDM5A between N46 and N49” value in the data set with KDM5A catalytic domain is given as “approximately 2 fold”.
For `CC(C)OC(=O)c1ccnc2cc(C(OCCN3CCCCC3)c3cccc(N)c3)sc12` (stereo not drawn) [SI-5, Isopropyl 2-((3-Aminophenyl)(2-(piperidin-1-yl)-ethoxy)methyl)thieno[3,2-b]pyridine-7-carboxylate], the “growth inhibition (percent confluence)” value in the data set with BT474 cells [5] (BT474, highest concentration tested 28 μM) is recorded as “some growth inhibition at the highest concentration tested”. This molecule yielded a Papp at 30 min, 0.05 mM in “PAMPA permeability assay” of over 100 ×10⁻⁶ cm/s.
